Test results published in ChEMBL document CHEMBL1156527, “Potent D-peptide inhibitors of HIV-1 entry” (Proc Natl Acad Sci U S A, 2007).
Activity calls are given as the source filed them. The calls are words filed in the database; no cut-off is given here.

Tests used:
[1] = Binding affinity to HIV1 N-trimer gp41 mimic IZN36 by surface plasmon resonance analysis
[2] = test system: Human immunodeficiency virus 1; experiment: Antiviral activity against HIV1 JRFL in HOS-CD4-CCR5 cells by viral infectivity assay; format: functional, organism-based; details: Human immunodeficiency virus 1, JRFL
In short: (§1)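 Single-cycle pseudovirion entry assay. HXB2 pseudovirions were used on HOS-CD4-CXCR4 cells, and BaL or JRFL on HOS-CD4-CCR5 cells. 8 μg/ml DEAE-Dextran served as fusion enhancer, and medium was changed ≈24 h post-infection. DMSO-dissolved samples were run at 1% final DMSO against a 1% DMSO uninhibited control. IC50 comes from duplicate assays. Toxicity was checked microscopically and by luciferase with VSV-G pseudotyped virions, where a >10% loss meant toxicity.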

[3] = test system: Human immunodeficiency virus 1; experiment: Antiviral activity against HIV1 HXB2 in HOS-CD4-CXCR4 cells by viral infectivity assay; format: functional, organism-based; details: Human immunodeficiency virus 1, HXB2
In short: as §1

[4] = test system: Human immunodeficiency virus 1; experiment: Antiviral activity against HIV1 BaL in HOS-CD4-CCR5 cells by viral infectivity assay; format: functional, organism-based; details: Human immunodeficiency virus 1, BaL
In short: as §1

HOS = experiment: Cytotoxicity in VSV-G pseudotyped virion infected human HOS-CD4-CXCR4 cells assessed as luciferase level at 100 uM after 24 hrs; format: cell-based
In short: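 Single-cycle infection in HOS-CD4 target cells with VSV-G-pseudotyped luciferase virions in the presence of peptide, using 8 μg/ml DEAE-Dextran as fusion enhancer. Media were changed about 24 h after infection. DMSO-dissolved samples were run at 1% final DMSO against a 1% DMSO uninhibited control. A luciferase drop of more than 10% counted as cytotoxicity, alongside microscopic inspection at about 24 h.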

[5] = test system: Human immunodeficiency virus 1; experiment: Antiviral activity against HIV1 JRFL in HOS-CD4-CCR5 cells at 100 uM by viral infectivity assay; format: functional, organism-based
In short: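 JRFL pseudovirions were tested in single-cycle infection of HOS-CD4-CCR5 cells with 8 μg/ml DEAE-Dextran and a medium change ≈24 h post-infection. Inhibition was scored at 100 μM. DMSO-dissolved samples were at 1% final DMSO, normalized to a 1% DMSO control.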

Question: For CC(C)C[C@@H](NC(=O)[C@@H](Cc1c[nH]c2ccccc12)NC(=O)[C@@H](CCCNC(=N)N)NC(=O)[C@@H](Cc1c[nH]c2ccccc12)NC(=O)[C@@H](CCC(=O)O)NC(=O)[C@H]1CCCN1C(=O)[C@@H](Cc1ccc(O)cc1)NC(=O)[C@@H](CC(=O)O)NC(=O)[C@@H](CS)NC(=O)[C@@H](C)NC(=O)CNC(=O)[C@H](N)CCCCN)C(=O)N[C@H](CS)C(=O)N[C@H](C)C(=O)N[C@H](C)C(=O)O, which Kd [1] is on record?
Answer: 130 nM

Question: And the IC50 [2]?
Answer: 66000 nM

Question: What about the IC50 [3] of the same compound?
Answer: 1300 nM

Question: Which Kd [1] does the source give for CC(C)C[C@@H](NC(=O)[C@@H](Cc1c[nH]c2ccccc12)NC(=O)[C@@H](CCC(N)=O)NC(=O)[C@@H](Cc1c[nH]c2ccccc12)NC(=O)[C@@H](CCC(=O)O)NC(=O)[C@H]1CCCN1C(=O)[C@@H](Cc1ccc(O)cc1)NC(=O)[C@@H](CC(=O)O)NC(=O)[C@@H](CS)NC(=O)[C@@H](C)NC(=O)CNC(=O)[C@H](N)CCCCN)C(=O)N[C@H](CS)C(=O)N[C@H](C)C(=O)N[C@H](C)C(=O)O here?
Answer: 80 nM

Question: What about the IC50 [2] of the same compound?
Answer: 24000 nM

Question: And the IC50 [4]?
Answer: 2200 nM

Question: What about the IC50 [3] of the same compound?
Answer: 620 nM

Question: Which IC50 [3] does the source give for CC(C)C[C@@H](NC(=O)[C@@H](Cc1c[nH]c2ccccc12)NC(=O)[C@@H](CCCNC(=N)N)NC(=O)[C@@H](Cc1c[nH]c2ccccc12)NC(=O)[C@@H](CCC(=O)O)NC(=O)[C@H]1CCCN1C(=O)[C@@H](CO)NC(=O)[C@@H](CCC(=O)O)NC(=O)[C@@H](CS)NC(=O)[C@@H](C)NC(=O)CNC(=O)[C@@H](CCCCN)NC(=O)[C@H](N)CCCCN)C(=O)N[C@H](CS)C(=O)N[C@H](C)C(=O)N[C@H](C)C(=O)O here?
Answer: 2200 nM

Question: With CC(C)C[C@@H](NC(=O)[C@@H](Cc1c[nH]c2ccccc12)NC(=O)[C@@H](CCCNC(=N)N)NC(=O)[C@@H](Cc1c[nH]c2ccccc12)NC(=O)[C@@H](CCC(=O)O)NC(=O)[C@H]1CCCN1C(=O)[C@@H](Cc1ccc(O)cc1)NC(=O)[C@@H](CC(=O)O)NC(=O)[C@@H](CS)NC(=O)[C@@H](C)NC(=O)CNC(=O)[C@@H](CCCCN)NC(=O)[C@H](N)CCCCN)C(=O)N[C@H](CS)C(=O)N[C@H](C)C(=O)N[C@H](C)C(=O)O as the compound, how does the Kd [1] read?
Answer: 170 nM

Question: What about the IC50 [3] of the same compound?
Answer: 2600 nM

Question: Which results are given for CC(C)C[C@@H](NC(=O)[C@@H](Cc1c[nH]c2ccccc12)NC(=O)[C@@H](CCC(N)=O)NC(=O)[C@@H](Cc1c[nH]c2ccccc12)NC(=O)[C@@H](CCC(=O)O)NC(=O)[C@@H](CCCCN)NC(=O)[C@@H](Cc1ccc(O)cc1)NC(=O)[C@@H](CC(=O)O)NC(=O)[C@@H](CS)NC(=O)[C@@H](C)NC(=O)CNC(=O)[C@H](N)CCCCN)C(=O)N[C@H](CS)C(=O)N[C@H](C)C(=O)N[C@H](C)C(=O)O?
Answer: Kd [1]: 170 nM; IC50 [2]: 110000 nM; IC50 [3]: 1700 nM

Question: For CC(C)C[C@@H](NC(=O)[C@@H](CC(C)C)NC(=O)[C@@H](CCC(=O)O)NC(=O)[C@@H](CS)NC(=O)[C@@H](C)NC(=O)CNC(=O)[C@@H](CCCCN)NC(=O)[C@H](N)CCCCN)C(=O)NCC(=O)N[C@H](Cc1c[nH]c2ccccc12)C(=O)N[C@H](CCC(=O)O)C(=O)N[C@H](Cc1c[nH]c2ccccc12)C(=O)N[C@H](C)C(=O)N[C@H](Cc1c[nH]c2ccccc12)C(=O)N[C@H](CC(C)C)C(=O)N[C@H](CS)C(=O)N[C@H](C)C(=O)N[C@H](C)C(=O)O, which Kd [1] is on record?
Answer: 7000 nM

Question: What about the IC50 [2] of the same compound?
Answer: > 25000 nM

Question: And the Activity (HOS)?
Answer: Toxic

Question: What about the IC50 [4] of the same compound?
Answer: 12000 nM

Question: And the IC50 [3]?
Answer: 9500 nM

Question: With CC(C)C[C@@H](NC(=O)[C@@H](Cc1c[nH]c2ccccc12)NC(=O)[C@@H](CCCNC(=N)N)NC(=O)[C@@H](Cc1c[nH]c2ccccc12)NC(=O)[C@@H](CCC(=O)O)NC(=O)[C@H]1CCCN1C(=O)[C@@H](CO)NC(=O)[C@@H](CCC(=O)O)NC(=O)[C@H](CS)NC(=O)[C@@H](C)NC(=O)CNC(=O)[C@@H](CCCCN)NC(=O)[C@H](N)CCCCN)C(=O)N[C@@H](CS)C(=O)N[C@H](C)C(=O)N[C@H](C)C(=O)O as the compound, how does the Activity [5] read?
Answer: inactive
